Measured values reported in PMC4677462 (Organic & biomolecular chemistry, 2012).
Values belong to the compound of their own block, whether it stands above or below them.

Experiments:
[1] = target: PHD2 (Homo sapiens, UniProt Q9GZT9); assay: AlphaScreen PHD2 inhibition assay; assay type: biochemical; conditions: 10μM and 300μM of compounds
[2] = target: catalytic domain of PHD2 (residues 181-426) (Homo sapiens, UniProt Q9GZT9); assay: Non-denaturing ESI-MS binding to PHD2 in presence of Fe; conditions: standard conditions; for ESI-MS competition with NOG for binding to PHD2: equimolar NOG; for PHD2-iron-compound complex formation / binding of a second iron in ESI-MS: 2 equiv. Fe(II), 1 equiv. compound
[3] = system: HIF-1α; assay: HIF-1α stabilisation immunoblot in Hep3B cells; assay type: cell-based, human; conditions: for Cell-based activity HIF-1α Induction: methyl or ethyl esters (numbers in parentheses) tested, 0.1 mM and 1 mM; for Cell-based activity HIF-1α Induction / HIF-1α stabilization / HIF-1α stabilization in presence of Fe(II): Hep3B cells, 6 h; for HIF-1α stabilization: absence of added Fe(II); for HIF-1α stabilization in presence of Fe(II): equimolar amount of Fe(II)
Outline: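 Confluent human Hep3B hepatoma cells given methyl or ethyl ester forms of test compounds (100 mM DMSO stock) for 6 h under normoxia. Fe(II) experiments added equimolar Fe(II) either at the start or for the final 2 h, with DFO and DMOG as comparators. Whole-cell lysate immunoblots probed with mouse anti-HIF-1α (clone 54).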

[4] = system: HIF-1α; assay: HIF-1α stabilisation immunoblot in RCC4/VHL cells; assay type: cell-based, human; conditions: 200 μM and 1mM
[5] = system: HIF prolyl and asparaginyl hydroxylases; assay: HIF-1α prolyl; assay type: cell-based, human; conditions: RCC4 cells, 1 mM and 2 mM
Outline: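 VHL-defective RCC4 renal carcinoma cells carrying empty vector (RCC4/VA), which cannot degrade HIF-1α by the proteasome, grown to confluence and treated 5 h with test compound from 100 mM DMSO stock. Whole-cell lysate immunoblots probed with Hyp564- and HyAsn803-specific antibodies. Signals normalised to HIF-1α band intensity, with β-tubulin/β-actin as loading controls. DMSO negative and DMOG positive controls.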

Chain of catalytic domain of PHD2 (residues 181-426) (Q9GZT9 181-426): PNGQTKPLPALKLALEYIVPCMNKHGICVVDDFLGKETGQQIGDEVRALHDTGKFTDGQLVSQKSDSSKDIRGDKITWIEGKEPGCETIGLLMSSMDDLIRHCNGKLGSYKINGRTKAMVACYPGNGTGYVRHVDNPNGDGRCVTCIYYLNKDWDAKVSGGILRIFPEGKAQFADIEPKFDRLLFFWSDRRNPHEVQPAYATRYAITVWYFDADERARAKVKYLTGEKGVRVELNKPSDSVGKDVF
Chain of PHD2 (Q9GZT9 181-426): as above

PHD2 inhibition in initial two-concentration screening [1]: weak PHD2 inhibitors
Structure (SMILES): O=C(O)/C=C\C(=O)NNC(=O)c1ccccn1 [Compound 4]

Structure (SMILES): O=C(O)CCC(=O)NNC(=O)c1cc2ccccc2cn1 [Compound 11]
ESI-MS competition with NOG for binding to PHD2 [2]: compete effectively with NOG for binding to PHD2
HIF-1α levels, free carboxylate compounds ([3]; human hepatoma Hep3B cells, free acid form): did not up-regulate HIF-1α levels

Structure (SMILES): O=C(O)CNC(=O)c1nc(Cl)c2ccccc2c1O [BIQ, 2-(1-chloro-4-hydroxyisoquinoline-3-carboxamido)acetic acid]
Cell-based activity HIF-1α Induction [3]: Active

Structure (SMILES): O=C(O)/C=C/C(=O)NNC(=O)c1cc2ccccc2cn1 [Compound 14]
HIF-1α upregulation [4]: almost no HIF-1α induction

PHD2-iron-compound complex formation / binding of a second iron in ESI-MS [2]: only bound to one iron
Structure (SMILES): O=C(O)/C=C/C(=O)NNC(=O)c1ccccn1 [Compound 5]
HIF-1α upregulation [4]: upregulated HIF-1α, but to a lesser extent than its ester

Structure (SMILES): CC(=O)N(O)CCCCCNC(=O)CCC(=O)N(O)CCCCCNC(=O)CCC(=O)N(O)CCCCCN [DFO, deferoxamine]
HIF-1α stabilization [3]: induced HIF-1α stabilization
HIF-1α stabilization in presence of Fe(II) [3]: HIF-1α stabilization was not observed

Structure (SMILES): O=C(O)/C=C/C(=O)NNC(=O)c1cccnc1 [Compound 9]
ESI-MS competition with NOG for binding to PHD2 [2]: compete effectively with NOG for binding to PHD2

PHD2 inhibition in initial two-concentration screening [1]: weak PHD2 inhibitors
PHD2-iron-compound complex formation / binding of a second iron in ESI-MS [2]: formed a two-iron complex with PHD2
Structure (SMILES): O=C(O)CCCC(=O)NNC(=O)c1ccccn1 [Compound 2]

Structure (SMILES): COC(=O)CNC(=O)C(=O)OC [DMOG, Dimethyloxalyl glycine]
HIF-1α stabilization [3]: induced HIF-1α stabilization
HIF-1α stabilization in presence of Fe(II) [3]: reduction in HIF-1α stabilization
Cell-based activity HIF-1α Induction [3]: Active
Inhibition of HIF prolyl-hydroxylation [5]: only partially inhibited
